From PubChem
The sample as a whole holds a higher share of hits than the screen did.
hDAT+cocaine: human DAT dopamine uptake with cocaine, either direction | Q01959 | LLC-PK1 hDAT cells, [14C]-dopamine uptake with cocaine IC80; actives deviate in either direction | B-score at 10 µM | hit rate 1.3% among 110,000 | AID 449768;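 active means Z score or B-score, a plate-position-corrected score, falls beyond the plate's 99.7% confidence bounds, in either direction; inactive means both scores lie inside the 99.7% bounds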
Target sequence (Q01959 whole entry, looked up): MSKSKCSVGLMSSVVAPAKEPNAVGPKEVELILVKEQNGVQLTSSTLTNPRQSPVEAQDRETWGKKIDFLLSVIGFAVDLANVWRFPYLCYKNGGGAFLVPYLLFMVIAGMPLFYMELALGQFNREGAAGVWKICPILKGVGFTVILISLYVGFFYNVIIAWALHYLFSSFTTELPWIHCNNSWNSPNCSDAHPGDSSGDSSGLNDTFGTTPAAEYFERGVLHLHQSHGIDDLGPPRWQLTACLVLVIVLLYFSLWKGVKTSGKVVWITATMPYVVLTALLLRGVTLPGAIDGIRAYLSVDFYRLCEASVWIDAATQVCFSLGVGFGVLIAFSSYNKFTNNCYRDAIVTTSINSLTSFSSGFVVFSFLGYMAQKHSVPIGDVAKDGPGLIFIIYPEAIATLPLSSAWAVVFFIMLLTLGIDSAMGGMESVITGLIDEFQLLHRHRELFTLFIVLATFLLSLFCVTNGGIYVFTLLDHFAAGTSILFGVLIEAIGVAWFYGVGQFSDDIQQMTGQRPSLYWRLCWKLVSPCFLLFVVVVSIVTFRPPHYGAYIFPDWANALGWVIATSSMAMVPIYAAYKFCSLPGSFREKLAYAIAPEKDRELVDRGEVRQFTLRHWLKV
HEK293 NFkB inh: inhibitors of the PMA/ionomycin-induced NF-kB reporter in HEK293 cells; inhibition, % at 3 µM; AID 465; HEK-293 NF-kB luciferase reporter, luminescence; hit rate 0.21% among 62,000;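 active means inhibition above the mean of all tested compounds plus 3 SD, cut at about 40% in these data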
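Timing: 1 h pretreatment, 16 h stimulation, 37 °C; system: HEK-293 cells with stable firefly luciferase reporter driven by four HIV NF-kB elements; doses: 3 µM once, 0.30% DMSO; measured by: luciferase luminescence; control set: DMSO and 10 µM reference inhibitor; repeats: single test; reagent: PMA plus ionomycin mix as NF-kB-activating stimulus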
Ec RNAP inh: blocks E. coli RNA polymerase transcription. hit rate 0.2% among 62,000. inhibition, %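 (tested at 10 µM)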. fluorescence transcription assay. AID 559; in the data active means inhibition above about 20%
AP complement: orthogonal test for alternative complement pathway inhibitors; Human serum alternative complement pathway, LPS-coated ELISA, C3 deposition; tested in compound mixtures; inhibition, % at 5 µM; hit rate 0.08% among 62,000; AID 1235;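 active means inhibition above 30% in each of the two pooled mixtures holding the compound, so the lower value exceeds 30%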
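Test system: human serum complement alternative pathway, C3 deposition onto LPS / Medium: Mg2+-EGTA GVB++ buffer containing human serum at 1:15 dilution / Probe or stimulus: Plate-bound LPS / Times: 1 h at 37 °C / Signal: ELISA with HRP anti-human C3 antibody, TMB substrate, absorbance 450 nm / Measure: percent inhibition / Repeats: two pool placements per compound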
D1 mod: D1 dopamine receptor (human) allosteric modulation; HEK293 D1, CRE-luciferase, dopamine EC30 potentiation; actives deviate in either direction; B-score at 10 µM; P21728; hit rate 5.9% among 58,000;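 active means luminescence count or its row- and column-corrected plate score outside the 99.7% band of the plate's sample wells, on either side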
A number is an active result; - = inactive; . = not tested or not shown.

SMILES | hDAT+cocaine | HEK293 NFkB inh | Ec RNAP inh | AP complement | D1 mod
NC(=O)CN1CCN(c2ccccc2F)CC1 | - | - | - | - | -
Cc1ccc(C)c(Cn2nnc3c(=O)[nH]c(C4CCCN(C(=O)C5CCCCC5)C4)nc32)c1 (stereo unspecified) | 3.97 | - | - | - | -
CCN1CCN(Cc2nc3c(c(=O)n(C)c(=O)n3C)n2CCCc2ccccc2)CC1 | . | - | - | - | .
Cn1ccnc1C(=O)c1cc(=O)c2ccccc2o1 | - | - | - | - | -
CCOc1ccc(C(=O)Nc2cccc(C)n2)cc1 | - | - | - | - | -6.46
O=c1nccc(NCc2ccco2)[nH]1 | - | - | - | - | -3
O=C(CSc1nnc(CNc2ccc(Cl)cc2)o1)Nc1nc2c(s1)CCCC2 | - | - | 23.1 | - | -
CN(CC(=O)NCc1cccs1)S(=O)(=O)c1cccc2nsnc12 | -9.06 | - | - | - | -
Cn1c(=O)oc2cc(S(=O)(=O)NCCN3CCN(c4ccccc4F)CC3)ccc21 | - | - | - | - | -5.94
C=CCn1c(=O)c2ccccc2n2c(SCC(=O)c3ccccc3)nnc12 | - | - | - | - | -
CC(=O)c1cccc(NC(=O)CCS(=O)(=O)c2cccc3nsnc23)c1 | 2.49 | . | . | . | .
Cc1ccc2cc3cc(C(=O)N(C)C4CCCCC4)oc3nc2c1 | . | - | - | - | -3.52
O=C(c1ccc(Br)s1)N1CCN(Cc2ccc3c(c2)OCO3)CC1 | 2.09 | - | . | - | -
Cc1ccc(OCCn2cc(/C(N)=N/O)c3ccccc32)cc1C | - | - | - | - | -3.09
Cc1ccc(S(=O)(=O)Nc2ccnc3ccccc23)cc1 | -8 | . | . | . | .
CCNC(=O)C1CC(=O)N(CC)C(=Nc2cc(Cl)c(O)c(Cl)c2)S1 (stereo unspecified) | - | - | - | - | -
CCNc1nc(N2CCCCC2)nc(-n2nnc(C(=O)OCC)c2C)n1 | 2.8 | - | - | - | -
COc1ccc(-c2nnc(CSc3nc4ccccc4c(=O)n3C)o2)cc1OC | - | - | - | - | 8.47
Cc1cc(C)cc(OCC(=O)NCC2CCCO2)c1 (stereo unspecified) | - | . | - | - | -4.8
Cc1oc(-c2cccc(Cl)c2)nc1CN1CCC(C(=O)NCc2ccco2)CC1 | - | - | - | - | -
COc1cccc(-c2cc(C(=O)Nc3cnn(Cc4ccccc4C)c3)no2)c1 | . | - | - | - | -
Cc1cccc(N(C)C(=O)c2cc3cc4ccc(C)cc4nc3o2)c1 | - | - | - | - | -
c1ccc(Cn2c(CNc3nc4ccccc4n3CCN3CCOCC3)nc3ccccc32)cc1 | - | - | - | - | -
CCn1nc(NC(=O)c2ccccn2)c2cc3cc(C)ccc3nc21 | - | - | - | - | -
O=C(C1CCCCC1)N1CCC(c2nc3c(nnn3Cc3ccccc3Cl)c(=O)[nH]2)CC1 | . | - | - | - | -
SMILES | hDAT+cocaine | HEK293 NFkB inh | Ec RNAP inh | AP complement | D1 mod
O=C(NCCc1ccccc1)[C@@H]1CC=C[C@@H]2CCN(Cc3ccccc3)C(=O)[C@@H]21 | - | . | . | . | .
N#CC1=C2SCC(O)(c3ccccc3)N2C(=O)CC1c1cccs1 (stereo unspecified) | - | 48 | - | - | -
CC(C)CC(=O)Nc1ccc(-c2cn3ccsc3n2)cc1 | - | - | . | - | -4.5
Cc1cccn2c(=O)c3cc(C#N)c(=NC(=O)c4ccncc4)n(CCCOC(C)C)c3nc12 | 2.4 | - | - | - | -
CCOc1ccc(NC(=O)c2cnccn2)cc1 | - | . | . | . | .
CCCn1nc2cc(C(=O)NCc3ccc(OC)cc3)ccc2c1OCC | 2.31 | . | . | . | .
CC(c1ccccc1)N1CCn2c(nc3cc(NC(=O)c4cccs4)ccc32)C1 (stereo unspecified) | 2.74 | . | . | . | .
COc1cc2nc(-c3cccs3)oc(=O)c2cc1OC | - | - | - | - | 5.6
CC(C)(C)n1nc2c(c1NC(=O)c1ccc(Br)cc1)CS(=O)C2 (stereo unspecified) | - | - | - | - | -
CCCCN(C)C(=O)C1CCC(=O)N(c2cc(OC)c(OC)c(OC)c2)C1c1ccc(OC)cc1 (stereo unspecified) | -8.4 | - | - | - | -
CCCc1nn2c(=O)c(C(c3cccc(Cl)c3)c3c(O)nc4sc(CCC)nn4c3=O)c(O)nc2s1 | - | . | . | . | .
CC(C)NC(=O)NC(=O)CSc1nnc(COc2ccccc2F)n1C(C)C1CC2CCC1C2 (stereo unspecified) | 2.6 | . | . | . | .
C=CCc1c(C)c(C#N)c2nc3ccccc3n2c1NCCN(C)C | 2.7 | - | - | - | -
COc1ccc(OCCn2cc(/C(N)=N/O)c3ccccc32)cc1 | - | . | . | . | .
CC(=O)c1ccccc1OCCCN1CCCCC1 | - | - | - | - | -4.44
CC(=O)Oc1cccc(N2C(=O)C3C4C=CC(C4=C(C)C)C3C2=O)c1 (stereo unspecified) | -8.95 | - | - | - | -
COc1ccccc1NC(NC(=O)c1ccco1)C(=O)c1ccccc1 (stereo unspecified) | 34.9 | - | - | - | .
COC(=O)c1c(N)n(-c2cc(OC)cc(OC)c2)c2nc3ccccc3nc12 | . | - | - | - | 3.31
Cn1c(C(=O)NC2CC2)cc2c(=O)n(C)c3ccccc3c21 | - | - | - | - | -
Cc1ccc(C)c(S(=O)(=O)NCc2ccc(C(=O)N3CCN(C)CC3)cc2)c1 | - | - | - | - | -
CCCSc1nnc(Cn2c(=O)sc3ccccc32)n1C | - | - | - | - | .
O=C(O)c1ccc(COc2ccc(CO)cc2Cl)cc1 | - | - | - | - | -
Cc1ccc(O)c(O)c1 | - | . | . | . | .
CCCn1nc2cc(C(=O)NC3CCc4ccccc43)ccc2c1OCC (stereo unspecified) | 2.31 | . | . | . | .
CC(C)C[C@H]1COCCS(=O)(=O)N1Cc1cccc(F)c1 | - | . | . | . | .
SMILES | hDAT+cocaine | HEK293 NFkB inh | Ec RNAP inh | AP complement | D1 mod
CC(O)[C@H]1CN=C(N)N1CCCCC1CCCCC1 (stereo partly specified) | -4.68 | . | . | . | .
COC/C=C/C1=CC2=CC(=O)C(C)(OC(=O)c3cnc4ccccc4n3)C(=O)C2=CN1CCc1c[nH]c2ccccc12 (stereo unspecified) | - | . | . | . | .
N#CC(=C1CCCC1)c1nc(-c2ccccc2)cs1 | - | . | . | . | .
COc1cccc(NC(=O)CSC2=C(C#N)C(c3ccco3)C3=C(CCCC3=O)N2)c1 (stereo unspecified) | - | . | - | . | .
COCc1cc(=O)[nH]c2cc(NC(=O)C(C)(C)CCl)c(C)cc12 | -7.76 | . | . | . | .
Cn1cccc1Cc1nnc(SCC(=O)Nc2ccc(F)cc2)n1-c1ccc(F)cc1 | - | - | - | - | -
O=S(=O)(c1ccccc1)c1nc(-c2cccs2)oc1NCCCn1ccnc1 | 2.5 | - | - | - | -
Cn1cccc1Cc1nnc(SCC(=O)Nc2ccccc2F)n1CCc1ccccc1 | - | - | - | - | -
Cc1c(NC(=O)COC(=O)C(c2ccc(Cl)cc2)C(C)C)c(=O)n(-c2ccccc2)n1C (stereo unspecified) | -7.9 | . | . | . | .
CCc1ccc(NC(=O)CNS(=O)(=O)c2c(C)noc2C)cc1 | . | - | - | - | -
Cc1noc(C)c1S(=O)(=O)NCCCN1CCN(Cc2ccccc2)CC1 | - | - | - | - | -
CC1(C)c2[nH]c3ccccc3c2C[C@@H]2C(=O)N(c3ccc(F)cc3F)C(=O)N21 | - | . | . | . | .
Cc1cccn2cc(-c3ccccc3)nc12 | - | - | - | - | -
O=C(NCCc1ccncc1)Nc1ccccc1Cl | - | - | - | - | -
